Experimental data published in ChEMBL document CHEMBL2057104, “Identification of myricetin and scutellarein as novel chemical inhibitors of the SARS coronavirus helicase, nsP13” (Bioorg Med Chem Lett, 2012).
pIC50: −log10 of the molar value. Activity calls are given as the source filed them. How the calls were made is not given here.

Legend:
[1] = system: Severe acute respiratory syndrome-related coronavirus; test: Inhibition of SARS coronavirus nsP13 ATP hydrolysis activity expressed in Escherichia coli Rosetta assessed as inhibition of inorganic phosphate release at 10 uM by AM/MG-based colometric analysis in the presence of M13 ssDNA
[2] = system: Severe acute respiratory syndrome-related coronavirus; test: Inhibition of SARS coronavirus nsP13 helicase activity expressed in Escherichia coli Rosetta assessed inhibition of DNA unwinding activity at 10 uM by FRET assay
Outline: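 FRET dsDNA-unwinding assay using fluorescein/TAMRA-labelled duplex. When nsP13 unwinds the duplex, fluorescein emission is unquenched. Compound was added to the unwinding reaction at 10 µM, and fluorescence was read at 535 nm.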

Hepacivirus hominis [3] = test: Inhibition of HCV NS3 helicase ATP hydrolysis activity overexpressed in Escherichia coli BL21(DE3) assessed as inhibition of inorganic phosphate release by AM/MG-based colometric analysis in the presence of M13 ssDNA
MCF-10A = test: Cytotoxicity in human MCF10A cells at 2 uM measured every 24 hrs for 3 days by hemocytometry; type: cell-based; settings: 72 h
Outline: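 MCF10A breast epithelial cells grown at 37°C in 5% CO2 and seeded at 2.0 × 10^5 per well. They were exposed to compound at 2 µM and harvested every 24 h for 3 days. Viable cells were counted by hemacytometer. Results are mean ± standard deviation, n = 6, compared by Student t-test.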

Hepacivirus hominis [4] = test: Inhibition of HCV NS3 helicase overexpressed in Escherichia coli BL21(DE3) assessed as inhibition of DNA unwinding activity at 10 uM by FRET assay
[5] = Inhibition of SARS coronavirus nsP13 ATP hydrolysis activity expressed in Escherichia coli Rosetta assessed as inhibition of inorganic phosphate release by AM/MG-based colometric analysis in the presence of M13 ssDNA; parameters: species or system Severe acute respiratory syndrome-related coronavirus
Outline: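 ATP hydrolysis was measured colorimetrically as phosphate complex formation with ammonium molybdate/malachite green. Reactions ran with a range of compound concentrations. IC50 was derived from the concentration series.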

## O=c1c(O)c(-c2cc(O)c(O)c(O)c2)oc2cc(O)cc(O)c12 [MYRICETIN]
[1]
  inhibition: > 90%
[2]
  inhibition: inactive
Hepacivirus hominis [3]
  inhibition: inactive
MCF-10A
  Activity: Non-toxic
Hepacivirus hominis [4]
  inhibition: inactive

## CC1(C)CC[C@]2(C)CC=C3[C@]4(C)CC[C@H]5C(C)(C)[C@@H](O)CC[C@]5(C)[C@H]4CC[C@@]3(C)[C@@H]2C1
[1]
  inhibition: 20%
[2]
  inhibition: inactive
Hepacivirus hominis [3]
  inhibition: inactive
Hepacivirus hominis [4]
  inhibition: inactive

## O=c1cc(-c2ccc(O)cc2)oc2cc(O)c(O)c(O)c12 [SCUTELLAREIN]
[1]
  inhibition: > 90%
[2]
  inhibition: inactive
Hepacivirus hominis [3]
  inhibition: inactive
[5]
  pIC50: 6.07
MCF-10A
  Activity: Non-toxic
Hepacivirus hominis [4]
  inhibition: inactive

## O=C(/C=C/c1ccccc1)NCCCCNC(=O)c1ccc(O)cc1
[2]
  inhibition: inactive
Hepacivirus hominis [3]
  inhibition: inactive
Hepacivirus hominis [4]
  inhibition: inactive

## O=c1cc(-c2ccc(O)c(-c3c(O)cc(O)c4c(=O)cc(-c5ccc(O)cc5)oc34)c2)oc2cc(O)cc(O)c12
[1]
  inhibition: 20%
[2]
  inhibition: inactive
Hepacivirus hominis [3]
  inhibition: inactive
Hepacivirus hominis [4]
  inhibition: inactive

## COc1ccc(-c2oc3c(CC=C(C)C)c(O[C@@H]4O[C@H](CO)[C@@H](O)[C@H](O)[C@H]4O)cc(O)c3c(=O)c2O[C@@H]2O[C@@H](C)[C@H](O)[C@@H](O)[C@H]2O)cc1
[2]
  inhibition: inactive
Hepacivirus hominis [3]
  inhibition: inactive
Hepacivirus hominis [4]
  inhibition: inactive

## O=c1c(O[C@@H]2O[C@H](CO)[C@@H](O)[C@H](O)[C@H]2O)c(-c2ccc(O)c(O)c2)oc2cc(O)cc(O)c12
[2]
  inhibition: inactive
Hepacivirus hominis [3]
  inhibition: inactive
Hepacivirus hominis [4]
  inhibition: inactive

## CC[C@H](CC[C@@H](C)[C@H]1CC[C@H]2[C@@H]3CC=C4C[C@@H](O[C@@H]5O[C@H](CO)[C@@H](O)[C@H](O)[C@H]5O)CC[C@]4(C)[C@H]3CC[C@]12C)C(C)C
[2]
  inhibition: inactive
Hepacivirus hominis [3]
  inhibition: inactive
Hepacivirus hominis [4]
  inhibition: inactive

## COc1c2c(cc3oc(C)cc(=O)c13)OC(C(C)(C)O[C@H]1O[C@@H](CO)[C@H](O)[C@@H](O)[C@@H]1O)C2 (stereo partly specified)
[2]
  inhibition: inactive
Hepacivirus hominis [3]
  inhibition: inactive
Hepacivirus hominis [4]
  inhibition: inactive

## C=C1CC[C@@H]2[C@H]([C@H]3[C@H]1CC[C@]3(C)O)C2(C)C
[2]
  inhibition: inactive
Hepacivirus hominis [3]
  inhibition: inactive
Hepacivirus hominis [4]
  inhibition: inactive

## CC[C@H](CC[C@@H](C)[C@H]1CC[C@H]2[C@@H]3CC=C4C[C@@H](O)CC[C@]4(C)[C@H]3CC[C@]12C)C(C)C
[2]
  inhibition: inactive
Hepacivirus hominis [3]
  inhibition: inactive
Hepacivirus hominis [4]
  inhibition: inactive

## C[C@H]1[C@H](C)CC[C@]2(C)CC[C@]3(C)C(=CC[C@@H]4[C@@]5(C)CC[C@H](O)C(C)(C)[C@@H]5CC[C@]43C)[C@H]12
[2]
  inhibition: inactive
Hepacivirus hominis [3]
  inhibition: inactive
Hepacivirus hominis [4]
  inhibition: inactive

## C[C@H]1O[C@@H](Oc2c(-c3cc(O)c(O)c(O)c3)oc3cc(O)cc(O)c3c2=O)[C@@H](O)[C@@H](O)[C@@H]1O
[1]
  inhibition: 20%
[2]
  inhibition: inactive
Hepacivirus hominis [3]
  inhibition: inactive
Hepacivirus hominis [4]
  inhibition: inactive

## CC(C)=CCc1c(O)c(CC=C(C)C)c2oc3c(O)cccc3c(=O)c2c1O
[2]
  inhibition: inactive
Hepacivirus hominis [3]
  inhibition: inactive
Hepacivirus hominis [4]
  inhibition: inactive

## C/C=C(/C)C(=O)O[C@H]1Cc2c(cc3oc(C)cc(=O)c3c2O)OC1(C)C
[2]
  inhibition: inactive
Hepacivirus hominis [3]
  inhibition: inactive
Hepacivirus hominis [4]
  inhibition: inactive

## CC(C)=CCC[C@](C)(O[C@@H]1O[C@H](CO[C@@H]2O[C@H](CO)[C@@H](O)[C@H](O)[C@H]2O)[C@@H](O)[C@H](O)[C@H]1O)[C@H]1CC[C@]2(C)[C@@H]1[C@H](O)C[C@@H]1[C@@]3(C)CC[C@H](O[C@@H]4O[C@H](CO)[C@@H](O)[C@H](O)[C@H]4O)C(C)(C)[C@@H]3CC[C@]12C
[2]
  inhibition: inactive
Hepacivirus hominis [3]
  inhibition: inactive
Hepacivirus hominis [4]
  inhibition: inactive
